Measured values from ChEMBL document CHEMBL4312005, “Optimization of pyrrolizine-based Schiff bases with 4-thiazolidinone motif: Design, synthesis and investigation of cytotoxicity and anti-inflammatory potency” (Eur J Med Chem, 2020).

Legend:
[1] = target: T1, Ephrin type-A receptor 1 (Homo sapiens) (UniProt P21709); assay: Inhibition of recombinant human N-terminal GST-tagged EPHA1 (569 to end residues) expressed in baculovirus infected Sf9 insect cells assessed as enzyme activity incubated for 15 mins by [gamma-33]ATP based scintillation counting method relative to control; design: scale not given: the % may be the effect or the level left
T1 sequence (whole entry): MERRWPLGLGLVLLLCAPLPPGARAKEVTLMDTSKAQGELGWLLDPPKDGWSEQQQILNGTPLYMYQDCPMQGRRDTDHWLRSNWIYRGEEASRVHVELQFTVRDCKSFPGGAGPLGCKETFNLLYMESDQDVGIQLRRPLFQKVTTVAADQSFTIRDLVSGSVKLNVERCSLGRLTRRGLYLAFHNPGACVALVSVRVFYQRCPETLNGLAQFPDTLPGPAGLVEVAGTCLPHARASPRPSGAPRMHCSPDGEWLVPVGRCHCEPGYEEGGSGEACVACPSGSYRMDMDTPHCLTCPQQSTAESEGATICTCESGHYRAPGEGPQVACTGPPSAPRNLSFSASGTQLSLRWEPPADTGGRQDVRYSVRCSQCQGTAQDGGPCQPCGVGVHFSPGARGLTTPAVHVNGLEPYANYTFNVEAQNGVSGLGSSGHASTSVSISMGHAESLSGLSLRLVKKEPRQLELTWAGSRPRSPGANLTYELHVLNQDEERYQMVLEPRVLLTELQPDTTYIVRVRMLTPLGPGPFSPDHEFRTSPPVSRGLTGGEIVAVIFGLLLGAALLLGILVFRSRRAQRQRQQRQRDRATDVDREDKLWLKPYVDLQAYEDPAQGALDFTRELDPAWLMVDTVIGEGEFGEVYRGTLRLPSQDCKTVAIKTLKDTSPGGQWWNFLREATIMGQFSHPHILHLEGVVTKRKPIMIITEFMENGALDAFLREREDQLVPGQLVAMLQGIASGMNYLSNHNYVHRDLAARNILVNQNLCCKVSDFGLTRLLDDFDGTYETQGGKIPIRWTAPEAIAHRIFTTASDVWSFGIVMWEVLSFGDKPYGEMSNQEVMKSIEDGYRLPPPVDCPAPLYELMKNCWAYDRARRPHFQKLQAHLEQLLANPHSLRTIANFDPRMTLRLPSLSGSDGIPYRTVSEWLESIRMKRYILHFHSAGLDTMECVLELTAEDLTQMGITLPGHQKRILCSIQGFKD

[2] = target: Activin receptor type-1-like (Homo sapiens) (UniProt P37023); assay: Inhibition of recombinant human N-terminal GST-tagged ALK1 (144 to end residues) expressed in baculovirus infected Sf9 insect cells assessed as enzyme activity incubated for 15 mins by [gamma-33]ATP based scintillation counting method relative to control; design: scale not given: the % may be the effect or the level left
[3] = target: T2, Aurora kinase A (Homo sapiens) (UniProt O14965); assay: Inhibition of recombinant human N-terminal GST-tagged full length Aurora A expressed in baculovirus infected Sf9 insect cells assessed as enzyme activity incubated for 15 mins by [gamma-33]ATP based scintillation counting method relative to control; design: scale not given: the % may be the effect or the level left
T2 sequence (whole entry): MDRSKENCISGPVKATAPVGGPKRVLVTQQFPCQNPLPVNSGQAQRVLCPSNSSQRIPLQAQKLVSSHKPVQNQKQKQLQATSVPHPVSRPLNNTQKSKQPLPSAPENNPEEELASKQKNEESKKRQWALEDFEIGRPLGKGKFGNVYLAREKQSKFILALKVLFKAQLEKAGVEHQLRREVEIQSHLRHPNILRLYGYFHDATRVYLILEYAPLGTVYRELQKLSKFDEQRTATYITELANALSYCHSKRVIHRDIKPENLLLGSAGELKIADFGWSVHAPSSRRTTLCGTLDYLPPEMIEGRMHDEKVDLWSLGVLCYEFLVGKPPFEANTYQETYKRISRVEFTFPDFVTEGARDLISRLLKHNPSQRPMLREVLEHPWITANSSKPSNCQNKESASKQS

[4] = target: T3, Dual specificity tyrosine-phosphorylation-regulated kinase 3 (Homo sapiens) (UniProt O43781); assay: Inhibition of DYRK3 (unknown origin) assessed as enzyme activity incubated for 15 mins by [gamma-33]ATP based scintillation counting method relative to control; design: scale not given: the % may be the effect or the level left
T3 sequence (whole entry): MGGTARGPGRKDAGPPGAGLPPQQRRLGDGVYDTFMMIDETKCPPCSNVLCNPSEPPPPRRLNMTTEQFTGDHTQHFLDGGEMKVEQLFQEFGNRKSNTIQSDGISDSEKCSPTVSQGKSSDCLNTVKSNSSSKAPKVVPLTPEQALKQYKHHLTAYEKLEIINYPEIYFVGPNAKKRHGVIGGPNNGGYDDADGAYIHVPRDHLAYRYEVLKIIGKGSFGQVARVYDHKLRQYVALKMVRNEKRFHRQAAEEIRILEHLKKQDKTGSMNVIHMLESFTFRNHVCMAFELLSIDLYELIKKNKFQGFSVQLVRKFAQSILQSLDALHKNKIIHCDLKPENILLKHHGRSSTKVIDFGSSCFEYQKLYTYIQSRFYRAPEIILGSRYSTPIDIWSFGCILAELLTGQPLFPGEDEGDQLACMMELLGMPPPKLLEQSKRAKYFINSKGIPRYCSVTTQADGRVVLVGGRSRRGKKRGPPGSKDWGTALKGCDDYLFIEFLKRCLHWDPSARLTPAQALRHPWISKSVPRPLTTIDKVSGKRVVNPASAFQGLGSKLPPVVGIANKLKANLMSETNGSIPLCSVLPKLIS

[5] = target: Casein kinase I isoform alpha (Homo sapiens) (UniProt P48729); assay: Inhibition of CK1alpha1 (unknown origin) assessed as enzyme activity incubated for 15 mins by [gamma-33]ATP based scintillation counting method relative to control; design: scale not given: the % may be the effect or the level left
A2780 = assay: Antiproliferative activity against human A2780 cells assessed as reduction in cell growth incubated for 72 hrs by MTT assay; assay type: functional, cell-based; conditions: A2780, 72 h
How it was run: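 MTT assay on MCF-7, A2780, HT29 and normal MRC5 fibroblast lines (ATCC) grown in DMEM with 10% FBS. Cells exposed to compounds for 72 h, then reduced MTT read at 570 nm.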

[6] = target: Prostaglandin G/H synthase 1 (Homo sapiens, UniProt P23219); assay: Inhibition of human COX1 using arachidonic acid as substrate incubated for 2 mins by ELISA method
Sequence of Prostaglandin G/H synthase 1 (P23219 whole entry): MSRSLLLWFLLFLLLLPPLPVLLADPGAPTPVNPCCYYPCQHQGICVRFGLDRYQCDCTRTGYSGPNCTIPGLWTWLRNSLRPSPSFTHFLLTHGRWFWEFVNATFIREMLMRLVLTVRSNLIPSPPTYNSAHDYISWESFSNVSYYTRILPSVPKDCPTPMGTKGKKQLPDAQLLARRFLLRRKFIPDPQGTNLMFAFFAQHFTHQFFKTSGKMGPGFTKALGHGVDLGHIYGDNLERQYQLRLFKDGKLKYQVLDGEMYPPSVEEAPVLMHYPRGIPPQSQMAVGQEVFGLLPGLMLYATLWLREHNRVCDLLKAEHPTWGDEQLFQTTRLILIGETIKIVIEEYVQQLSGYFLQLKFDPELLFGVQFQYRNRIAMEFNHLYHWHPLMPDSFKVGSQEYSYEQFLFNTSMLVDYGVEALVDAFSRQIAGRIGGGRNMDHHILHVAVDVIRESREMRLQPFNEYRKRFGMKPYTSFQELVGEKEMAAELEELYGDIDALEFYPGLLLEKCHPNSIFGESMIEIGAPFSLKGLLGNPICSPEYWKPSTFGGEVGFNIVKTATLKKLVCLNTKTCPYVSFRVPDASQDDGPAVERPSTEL

Sequence of Activin receptor type-1-like (Homo sapiens) (P37023 whole entry): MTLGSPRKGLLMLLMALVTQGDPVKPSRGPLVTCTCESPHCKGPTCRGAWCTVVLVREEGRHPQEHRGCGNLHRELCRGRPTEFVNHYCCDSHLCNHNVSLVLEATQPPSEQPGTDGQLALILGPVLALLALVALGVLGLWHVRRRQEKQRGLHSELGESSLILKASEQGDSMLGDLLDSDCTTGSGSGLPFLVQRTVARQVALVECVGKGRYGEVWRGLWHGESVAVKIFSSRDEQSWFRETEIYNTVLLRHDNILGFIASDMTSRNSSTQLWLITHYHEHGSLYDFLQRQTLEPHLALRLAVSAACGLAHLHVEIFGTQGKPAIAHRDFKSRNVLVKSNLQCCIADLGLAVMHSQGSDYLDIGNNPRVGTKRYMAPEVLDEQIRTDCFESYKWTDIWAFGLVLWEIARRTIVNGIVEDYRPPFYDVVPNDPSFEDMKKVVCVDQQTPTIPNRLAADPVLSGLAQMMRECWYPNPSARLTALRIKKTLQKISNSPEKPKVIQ
Sequence of Casein kinase I isoform alpha (Homo sapiens) (P48729 2-337 limits assumed): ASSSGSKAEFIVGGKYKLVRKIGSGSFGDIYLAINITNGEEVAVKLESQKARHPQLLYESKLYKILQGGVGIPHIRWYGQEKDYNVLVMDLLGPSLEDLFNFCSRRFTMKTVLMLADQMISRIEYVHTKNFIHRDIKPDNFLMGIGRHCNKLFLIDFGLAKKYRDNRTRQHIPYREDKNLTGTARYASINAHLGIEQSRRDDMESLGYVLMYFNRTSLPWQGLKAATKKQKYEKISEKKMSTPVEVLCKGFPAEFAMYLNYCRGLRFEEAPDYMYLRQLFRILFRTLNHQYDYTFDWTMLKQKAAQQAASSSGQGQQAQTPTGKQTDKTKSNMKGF

Activity [1] [%] | Activity [2] [%] | Activity [3] [%] | Activity [4] [%] | Activity [5] [%] | IC50 (A2780) [µM] | IC50 [6] [µM] | Structure (SMILES)
22 | 14 | -38 | -10 | 0 |  |  | Cc1ccc(NC(=O)c2ccc(CN3CCN(C)CC3)cc2)cc1Nc1nccc(-c2cccnc2)n1
25 | -5 | 1 | -25 | 6 | 0.52 | > 100 | CC(C)C/C=N/c1c(C#N)c2n(c1C(=O)Nc1ccc(Br)cc1)CCC2
-5 | 4 | -8 | 33 | -23 | 15.6 | > 100 | CC/C=N/c1c(C#N)c2n(c1C(=O)Nc1ccccc1)CCC2
4 | -11 | -11 | 38 | -16 | 0.22 | 43.7 | CCC1SCC(=O)N1c1c(C#N)c2n(c1C(=O)Nc1ccccc1)CCC2 (stereo unspecified)
